Assay results pooled from the literature.
Values after ≈ are worked out from the molar mass of the structure shown.
Organism: Escherichia coli
Read-out: microbial growth

SMILES | assay | system | conditions | MIC
COC(=O)c1cc(-c2cccc(NC(=O)Nc3ccc(C(F)(F)F)cc3)c2)on1 | broth dilution | ATCC25922 |  | > 64 µg/mL
CCCCCCC#Cc1cncc(-c2nnc(SCc3cc([N+](=O)[O-])cc([N+](=O)[O-])c3)n2C)c1 |  |  |  | ≥ 20 µg/mL
CC1(C)S[C@@H]2[C@H](NC(=O)[C@H](N)c3ccccc3)C(=O)N2[C@H]1C(=O)O | broth dilution | ATCCBAA2469 |  | > 64 µg/mL
COC(=O)c1cc(-c2cccc(NC(=S)Nc3cccc(Cl)c3)c2)on1 | broth dilution | ATCC25922 |  | > 64 µg/mL
Oc1cc(Cl)ccc1Oc1ccc(Cl)cc1Cl | broth dilution | MG1655 | clinical isolate | 0.5 µg/mL (≈ 1.73 µM)
Oc1cc(Cl)ccc1Oc1ccc(Cl)cc1Cl |  |  |  | > 3.2 µg/mL
C[C@H]1COCCN1c1nc(NCc2cccnc2C(F)(F)F)c2cccnc2n1 | broth dilution | 25922 |  | 128 µg/mL (≈ 317 µM)
Fc1c(F)c(F)c(F)c(F)c1F |  | ATCC25922 |  | > 250 µg/mL
C[C@H](CCC(=O)NCCCNCCCCNCCCN)[C@H]1CC[C@H]2[C@@H]3CC=C4C[C@@H](O)CC[C@]4(C)[C@H]3CC[C@]12C | broth dilution | MG1655 | 20 h | 64 µg/mL (≈ 115 µM)
C[n+]1c(/C=C/c2c[nH]c3ccccc23)cc(/C=C2\Sc3ccccc3N2CCCN2CCCC2)c2ccccc21.[I-] | broth dilution | ATCCBAA2469 |  | 4 µg/mL
COC(=O)c1cc(-c2cccc(NC(=O)Nc3cc(OC)ccc3OC)c2)on1 | broth dilution | ATCC25922 |  | > 64 µg/mL
C[n+]1c(/C=C/c2c[nH]c3ccccc23)cc(/C=C2\Sc3ccccc3N2CCCN2CCOCC2)c2ccccc21.[I-] | broth dilution | ATCCBAA2469 |  | 64 µg/mL
COc1cc(O)c2c(c1)/C=C/C[C@H](O)[C@H](O)C(=O)/C=C/C[C@H](C)OC2=O |  |  |  | > 500 µg/mL
COC(=O)c1cc(-c2cccc(NC(=O)Nc3ccc(F)cc3)c2)on1 | broth dilution | ATCC25922 |  | > 64 µg/mL
CO[C@H]1/C=C/O[C@@]2(C)Oc3c(C)c(O)c4c(O)c(c(/C=N/N5CCN(C)CC5)c(O)c4c3C2=O)NC(=O)/C(C)=C\C=C\[C@H](C)[C@H](O)[C@@H](C)[C@@H](O)[C@@H](C)[C@H](OC(C)=O)[C@@H]1C | broth dilution | ATCCBAA2469 |  | > 64 µg/mL
COC(=O)c1cc(-c2cccc(NC(=O)Nc3ccc(Cl)cc3Cl)c2)on1 | broth dilution | ATCC25922 |  | > 64 µg/mL
CN[C@H](CC(C)C)C(=O)N[C@H]1C(=O)N[C@@H](CC(N)=O)C(=O)N[C@H]2C(=O)N[C@H]3C(=O)N[C@H](C(=O)N[C@H](C(=O)O)c4cc(O)cc(O)c4-c4cc3ccc4O)[C@H](O)c3ccc(c(Cl)c3)Oc3cc2cc(c3O[C@@H]2O[C@H](CO)[C@@H](O)[C@H](O)[C@H]2O[C@H]2C[C@](C)(N)[C@H](O)[C@H](C)O2)Oc2ccc(cc2Cl)[C@H]1O | broth dilution | ATCCBAA2469 |  | > 64 µg/mL
C[C@H]1COc2c(N3CCN(C)CC3)c(F)cc3c(=O)c(C(=O)O)cn1c23 | broth dilution | ATCC25922 |  | 0.0156 µg/mL (≈ 0.0432 µM)
Cc1cc(/C=C2\Sc3ccccc3N2CCCN2CCCCC2)c2ccccc2[n+]1C.[I-] | broth dilution | ATCCBAA2469 |  | 4 µg/mL
